Only a selection was taken, and hits are over-represented in it overall.
INS promoter act: TRM-6 insulin promoter activation; TRM-6 cells, insulin promoter eGFP reporter, imaging; plate-scaled: unstimulated 0, stimulated control 100; activation, % at 2 µM; actives 0.81% (n = 130,000);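 active = activation at 2 µM above a set limit, confirmed on inspection of the cell images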;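 also: share of cells whose green reporter signal exceeds an intensity cutoff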
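System – human fetal islet-derived TRM-6 cells with tamoxifen-inducible insulin promoter–eGFP reporter · Amount – 1,000 cells per well · Schedule – overnight tamoxifen, then two-day compound incubation at 37 °C · Detection – high-content imaging of fixed cells with Hoechst nuclear stain · Read-out – percent cells above green-intensity threshold, converted to percent activation versus plate controls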
Large screens that a line does not name were inactive; [ ] = remark or other dose.

Cc1ccc(S(=O)(=O)N(C)C)cc1NC(=O)COC(=O)c1ccc2c(c1)OCO2	none
COc1ccc(N2CCN(S(=O)(=O)c3cccs3)CC2)cc1	INS promoter act 500.0
CCNC(=O)CCn1nc(-c2ccc(Cl)cc2)c2ccccc2c1=O	none
Nc1nc(N)nc(COc2ccccc2)n1	none
Cc1cc(C(=O)Nc2nc(C)c(C(=O)N(C)C)s2)ccc1[N+](=O)[O-]	none
Cn1c(=O)c2c(ncn2CC(O)CNc2cccc(Cl)c2)n(C)c1=O (stereo not given)	none
Clc1ccc(-c2nc(Cc3ccccc3)no2)cc1	INS promoter act 84
O=C1CCCc2c1cc(C(=O)Nc1ccc(Br)cn1)c(=O)n2-c1ccccc1	none
Cc1ccc(N(C(=O)Cn2nnc3ccccc32)C(C(=O)NCc2ccco2)c2ccc(C)o2)cc1 (stereo not given)	none
O=[N+]([O-])c1ccc(/C=C/C2=NN(c3ccccc3)C(c3ccco3)C2)cc1 (stereo not given)	INS promoter act 285[fluoresces]
O=C(Nc1cc(S(=O)(=O)N2CCCC2)ccc1OCC(F)(F)F)c1ccc(F)cc1	none
CCOc1ccc(OCCN2C(=O)NC(Cc3c[nH]c4ccccc34)C2=O)cc1 (stereo not given)	INS promoter act 533
Cc1cc(C)n(CC(O)CN2c3ccccc3Sc3ccccc32)n1 (stereo not given)	INS promoter act 209.1
O=C(/C=C/c1cccc([N+](=O)[O-])c1)NCCSCc1ccc(Cl)cc1Cl	none
CC1CCN(CC(O)COC2CC(C)CCC2C(C)C)CC1 (stereo not given)	INS promoter act 543
CCOC(=O)COc1ccc(S(=O)(=O)Nc2ccc3c(c2)OCCO3)cc1	INS promoter act 460
CC(C)(C)c1nc2ccccc2[nH]1	none
CC1(C(=O)NC(=S)N(CCC#N)Cc2cccnc2)CC1(Cl)Cl (stereo not given)	none
Cc1cc(C)n(-c2nc(Nc3ccccc3)nc(-n3nc(C)cc3C)n2)n1	none
O=C(CSc1ccc(-c2cccc([N+](=O)[O-])c2)nn1)NCc1ccccc1	INS promoter act 265.7
CN(c1ccc(C(=O)NCC2CCCO2)cc1)S(=O)(=O)c1ccccc1 (stereo not given)	none
Cc1c(O)c(=O)ccn1Cc1ccccc1	INS promoter act 257
CC(=O)N1C(=S)NC(=O)/C1=C1/C(=O)N(CC(=O)Nc2cccc(C)c2)c2ccccc21	INS promoter act 108.0
O=C(c1sc2ccccc2c1Cl)N(Cc1ccccc1Cl)C1CCS(=O)(=O)C1 (stereo not given)	none
CSc1ccccc1-c1nnc(-c2ccccc2)o1	none
O=[N+]([O-])c1ccc2[nH]c3c(c2c1)CCCC3	none
CCOC(=O)c1c(-c2ccc(C)cc2)csc1NC(=O)C1CCCO1 (stereo not given)	none
CCOC(=O)C(Cc1c[nH]c2ccccc12)NC(=O)c1ccco1 (stereo not given)	none
O=C(CCCc1nc2ccccc2s1)NCc1ccccc1F	none
Cc1cccc(C)c1-n1c(C)cc(/C=N/NC(N)=S)c1C	none
O=C(OCCN1C(=O)c2cccc3c(N4CCOCC4)ccc(c23)C1=O)c1cc(Cl)cc(Cl)c1	INS promoter act 203.6
COCc1cc(=O)[nH]c(=S)[nH]1	none
Cc1[nH]c2ccccc2c1[C@H]1[C@@H](CC#N)C1(C)C	none
Fc1ccc(-c2csc(=S)[nH]2)cc1	INS promoter act 279
O=C(NCCN1CCOCC1)c1cc(S(=O)(=O)NCCCN2CCCC2=O)ccc1Cl	none
Cn1c(=O)[nH]c(=O)c2c1nc(CN1CCN(c3ccc(F)cc3)CC1)n2CCc1ccccc1	none
COC(=O)c1ccc(S(=O)(=O)NNC(=O)COc2ccc(C)cc2)cc1	none
N#CC1=C(S)N(c2ccccc2)C(c2ccc(-c3cccc(Cl)c3)o2)NC1=O (stereo not given)	none
COc1ccc(NC(=O)CSc2nc(C)cc(C(F)(F)F)n2)cc1	none
O=C(COc1ccc(/C=N/NS(=O)(=O)c2ccccc2)cc1)Nc1ccccc1	INS promoter act 285
CN(C)S(=O)(=O)c1ccc2oc(SCC(N)=O)nc2c1	none
CCCCC(=O)N(CCOC)c1nnc(-c2ccc(OC)cc2)s1	none
COc1ccc(NC(=O)CSc2nnc(Cn3c(=O)sc4ccccc43)n2C)cc1OC	none
CCC(CC)C(=O)c1c[nH]c(C(=O)NN)c1	none
COc1ccccc1N1CCN(S(=O)(=O)c2cccs2)CC1	none
O=C(c1ccco1)N1CCN(C(c2ccc(Cl)cc2)c2nnnn2Cc2ccccc2)CC1 (stereo not given)	none
CCCC(=O)NC(c1ccco1)c1cc([N+](=O)[O-])c2cccnc2c1O (stereo not given)	none
Cc1cccc(C)c1NC(=S)N=Nc1c(O)n(C)c2ccc(S(=O)(=O)N3CCOCC3)cc12	INS promoter act 514
COc1ccccc1N(CC(=O)Nc1ccccc1C)S(C)(=O)=O	none
N#CCCn1nc(-c2ccccc2)cc1-n1c(C(F)(F)F)nc2ccccc21	none
CCN(CC)S(=O)(=O)c1ccc(NC2c3ncccc3C(=O)N2Cc2ccccc2)cc1 (stereo not given)	none
CCOC(=O)c1cc(C)n(CCc2ccccc2)c1C	none
CCC(CC)C(=O)Nc1cc(OC)c(OC)cc1C(=O)O	none
CC1CCCC(C)N1S(=O)(=O)c1ccc(S(=O)(=O)NCc2ccccc2)cc1 (stereo not given)	none
Cc1cccc(C(C)(C)C)c1OCCn1ccnc1	none
CCOC(=O)C1CCCN(C(=O)c2cc(-c3ccccc3)on2)C1 (stereo not given)	none
COc1ccc(-c2c(C#N)c(N)nc3c2CCCC3)cc1OC	none
Cc1ccc(C(=O)O/N=C/C2=C(Cl)c3ccccc3CC2)cc1	none
COc1ccccc1-c1nc(C#N)c(N2CCN(C(c3ccccc3)c3ccccc3)CC2)o1	none
COc1ccccc1-c1nc2n(n1)C(c1cccs1)C(C(=O)Nc1cccnc1)=C(C)N2 (stereo not given)	none
Cc1cc(C)n2nc(CC(=O)NCc3ccc(F)cc3)nc2n1	none
CCCC(c1nnnn1C1CCCC1)N1CCN(C(=O)c2ccco2)CC1 (stereo not given)	INS promoter act 181
CCCCn1c(N(CCOC(C)=O)C(C)=O)nc2ccccc21	none
O=C1OCCN1C(=O)[C@H]1[C@H](c2ccc([N+](=O)[O-])cc2)C(c2cccc(Cl)c2)=NN1c1ccccc1	INS promoter act 273
CC1CCN(S(=O)(=O)c2ccc(C(=O)Nc3nnc(-c4ccccn4)o3)cc2)CC1	none
CCOC(=O)C1=C(c2ccccc2)OC(N)=C(C#N)C1c1cccnc1 (stereo not given)	none
Cc1ccc(C(=O)C(C)Oc2cccc(NC(=O)c3ccco3)c2)cc1 (stereo not given)	none
CCN(CC)S(=O)(=O)c1ccc(C(=O)Nc2ccc(Cc3ccncc3)cc2)cc1	none
Cc1sc(NC(=O)C2CCCO2)c(C#N)c1C (stereo not given)	none
Cn1c(N=NC(=O)c2ccccc2)c(O)c2ccccc21	none
c1ccc(SSc2ccccc2)cc1	none
CC(C)COC(=O)c1ccccc1OC(=O)c1ccncc1	none
N#CCCN(Cc1cccnc1)C(=S)Nc1ccc(OC(F)F)cc1	none
COc1ccc(NC(=O)CSc2nncn2C)cc1OC	none
O=C1c2cccnc2C(=O)N1Cc1ccccc1	none
CSc1cnc2c(N)nc(N(C)C)nc2n1	none
CC1=C(C(=O)OCCOc2ccccc2)C(c2coc3ccccc3c2=O)C2=C(CCCC2=O)N1 (stereo not given)	none
Cc1cc(C)c2nc(N3CCC(C(=O)NCCCN4CCCCC4)CC3)sc2c1	INS promoter act 513.3
CC1CCC(C(C)C)C(OC(=O)CSc2nnc(N)s2)C1 (stereo not given)	none
COc1cccc(C(C(=O)NC2CCCC2)N(Cc2ccccc2OC)C(=O)c2ccco2)c1 (stereo not given)	none
O=C(N/C(=C/c1cccs1)C(=O)N1CCCCCC1)c1ccccc1	none
Cc1ccc(C(=O)N/N=C/c2ccc([N+](=O)[O-])s2)cc1	none
COc1ccc(NC(=O)CSc2n[nH]c(N)n2)cc1OC	INS promoter act 331.6
Cc1ccc(CN2C(=O)C(C)(C)Oc3ccc(C(=O)N4CCCCC4)cc32)cc1	none

Assay outcomes (PubChem BioAssay)
